The text below walks through data of ChEMBL document CHEMBL3272057, “Synthesis and structure-toxicity relationships of three new stable analogues of acetyl-seco-hemicholinium-3” (J Med Chem, 1976).

Calls of active or inactive are those of the source. The rule behind the calls is not given here.

Data set [1] has as its target T1, Acetylcholinesterase (Bos taurus) (UniProt P23795).
T1 sequence (whole entry): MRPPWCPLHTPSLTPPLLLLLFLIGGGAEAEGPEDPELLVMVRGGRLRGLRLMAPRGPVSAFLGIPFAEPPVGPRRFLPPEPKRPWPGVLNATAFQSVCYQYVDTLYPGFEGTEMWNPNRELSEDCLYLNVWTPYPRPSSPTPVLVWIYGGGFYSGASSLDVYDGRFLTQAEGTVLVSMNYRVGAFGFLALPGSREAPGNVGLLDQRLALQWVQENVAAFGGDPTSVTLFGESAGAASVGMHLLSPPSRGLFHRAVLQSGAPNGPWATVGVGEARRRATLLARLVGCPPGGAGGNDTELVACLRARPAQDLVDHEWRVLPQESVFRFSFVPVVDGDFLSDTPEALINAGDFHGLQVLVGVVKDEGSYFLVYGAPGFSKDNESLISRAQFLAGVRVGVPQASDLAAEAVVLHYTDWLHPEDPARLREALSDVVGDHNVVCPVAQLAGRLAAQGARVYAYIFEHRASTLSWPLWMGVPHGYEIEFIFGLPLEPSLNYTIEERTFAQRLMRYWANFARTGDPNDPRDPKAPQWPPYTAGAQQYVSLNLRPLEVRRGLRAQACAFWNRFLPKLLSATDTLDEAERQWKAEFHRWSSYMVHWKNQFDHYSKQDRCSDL
In words: Binding affinity to bovine erythrocyte acetylcholinesterase in water at pH 7.4 at 100 x 10^-5 M up to 6 hrs by UV-spectra analysis. In short, it runs like this: (§1)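 Test solutions 100 × 10⁻⁵ M in pH 7.4 buffered water. UV spectrum recorded against identically buffered water reference. 0.1 ml of bovine erythrocyte acetylcholinesterase (40 μ/ml, pH 7.4 buffer) was added to 1-ml sample and reference, giving an enzyme level similar to blood. Spectrum recorded immediately, then again after incubation at 37° for 6 h. Shift in λmax was read.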

The nature of data set [2]: (§2) Toxicity in ip dosed Charles River CD-1 albino mouse measured within 5 mins. Particulars: CD-1, mouse, in vivo. The class given is organism-based.
In data set [3] the test system is Mus musculus. The data set is described as §2. It is filed as organism-based. Particulars: mouse, in vivo, 5 min.
Data set [4] deals with Mus musculus. In words: Toxicity in ip dosed Charles River CD-1 albino mouse assessed as reduction of cardiac contraction. It is filed as organism-based, Heart. Particulars: in vivo.
The test system of data set [5] is Mus musculus. In words: Toxicity in ip dosed Charles River CD-1 albino mouse assessed as increase of peristalsis of small intestine. The class given is organism-based. The settings on record: in vivo.
Data set [6] is described as follows: Chemical stability of the compound in water at slightly acidic condition up to 48 hrs by NMR analysis. The class given is physicochemical. The settings on record: buffer.
The nature of data set [7]: Chemical stability of the compound in water at pH 7.4 up to 48 hrs by NMR analysis. The class given is physicochemical. Particulars: buffer, pH 7.4, 48 h.
The nature of data set [8]: Chemical stability of the compound in deuterium oxide solutions at slightly acidic condition up to 48 hrs by NMR analysis. It is filed as physicochemical.
Data set [9] can be described thus: Chemical stability of the compound in deuterium oxide solutions at pH 7.4 up to 48 hrs by NMR analysis. Particulars: buffer, pH 7.4, 48 h. The class given is physicochemical.
The nature of data set [10]: Ratio of hemicholinium-3 LD50 to compound LD50 for toxicity in ip dosed Charles River CD-1 albino mouse measured within 5 mins. It is filed as organism-based. Particulars: CD-1, mouse, in vivo.
Data set [11] can be described thus: Toxicity in ip dosed Charles River CD-1 albino mouse assessed as mortality at >LD95 in presence of choline. It is filed as organism-based. Particulars: CD-1, mouse, in vivo, read-out: Activity. An outline of the steps:
(§3)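 CD-1 male mice. Choline (20 mg/kg) or neostigmine (0.2 mg/kg) was given ip 1 min before an ip >LD95 dose of compound in saline. Read-out was % mortality.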

Data set [12] in a line: Toxicity in ip dosed Charles River CD-1 albino mouse assessed as mortality at >LD95 in presence of neostigmine. It is filed as organism-based. Particulars: CD-1, mouse, in vivo, read-out: Activity. An outline of the steps:
as §3

Data set [13] addresses T1, Acetylcholinesterase (Bos taurus). The data set is described as follows: Binding affinity to bovine erythrocyte acetylcholinesterase in water at pH 7.4 at 100 x 10^-5 M measured immediately by UV-spectra analysis. In short, it runs like this: as §1

Broadly, the LD50 is the dose at which mortality reaches 50%. A low value points to greater toxicity. For the compound `C[N+]1(C)CCOC(O)(c2ccc(-c3ccc(C4(O)C[N+](C)(C)CCO4)cc3)cc2)C1` (configuration not stated) [HEMICHOLINIUM-3], in [1], the result was inactive. Besides, in data set [2], the LD50 at 5 min turned out to be 0.13 mg/kg. This compound also registered an LD95 with Mus musculus [3] of 0.2 mg/kg. Further, the Activity entry in the data set on Mus musculus [4] is reported as “Non-toxic”; in the data set on Mus musculus [5] it was “Toxic”.

On to `CC(=O)CCC[N+](C)(C)CC(=O)c1ccc(-c2ccc(C(=O)C[N+](C)(C)CCCC(C)=O)cc2)cc1.[Br-].[Br-]`, for which the Stability result in [6], in [7], in data set [8] and in data set [9] was “Stable” each time. In addition, the result in [1] was inactive. In data set [2], this compound showed a median lethal dose (LD50) at 5 min of 3.1 mg/kg. In the data set with Mus musculus [3], the LD95 is 4.6 mg/kg. Also, the Activity result in the data set with Mus musculus [4] is “Non-toxic”; with Mus musculus [5], “Toxic”. Further, the selectivity ratio at 5 min in data set [10] worked out at 23.8. The mortality came out at 0% in [11] and 70% in data set [12].

Turning to `CC(=O)OCC[N+](C)(C)CC(=O)c1ccc(-c2ccc(C(=O)C[N+](C)(C)CCOC(C)=O)cc2)cc1.[Br-].[Br-]`, in data set [13], the outcome was Active. Moreover, the LD50 at 5 min in data set [2] amounted to 0.125 mg/kg. This compound also showed an LD95 in the data set on Mus musculus [3] of 0.4 mg/kg. Also, the Activity entry in the data set on Mus musculus [4] was “Non-toxic”; in the data set with Mus musculus [5], “Toxic”. In addition, in data set [10], the selectivity ratio at 5 min came out at 1.

Turning to `CCCCC[N+](C)(C)CC(=O)c1ccc(-c2ccc(C(=O)C[N+](C)(C)CCCCC)cc2)cc1.[Br-].[Br-]`, the Stability entry in [6], in data set [7], in data set [8] and in [9] was “Stable” throughout. Moreover, the outcome in [1] was inactive. In data set [2], the LD50 at 5 min was 5.6 mg/kg. Moreover, in the data set with Mus musculus [3], the LD95 is 5.8 mg/kg. In addition, the figures for the Activity result in the data set on Mus musculus [4] and with Mus musculus [5] were “Non-toxic” and “Toxic”, respectively. For the same compound, the selectivity ratio at 5 min in data set [10] was found to be 43.1. Further, the mortality was 30% in data set [11] and 80% in data set [12].

Regarding `CCOCC[N+](C)(C)CC(=O)c1ccc(-c2ccc(C(=O)C[N+](C)(C)CCOCC)cc2)cc1.[Br-].[Br-]`, the Stability entry in data set [6], in data set [7], in [8] and in [9] was “Stable” throughout. Besides, the outcome in data set [1] was inactive. This compound also had a 50% lethal dose (LD50) at 5 min in data set [2] of 1.84 mg/kg. Besides, the LD95 in the data set on Mus musculus [3] was 2.67 mg/kg. The Activity result in the data set on Mus musculus [4] was “Non-toxic”; with Mus musculus [5], “Toxic”. Moreover, the selectivity ratio at 5 min in data set [10] was 14.2. In addition, the mortality worked out at 0% in data set [11] and 80% in [12].
